Measured values taken from ChEMBL document CHEMBL4402601, “Discovery of a Silicon-Containing Pan-Genotype Hepatitis C Virus NS5A Inhibitor” (J Med Chem, 2020).

Experiments:
Hepatitis C virus [1] = assay: Resistance index, ratio of EC50 for Hepatitis C virus subtype 1b Con1 subgenomic replicon expressing NS5A Y93H mutant infected in human HuH7 cells to EC50 for Hepatitis C virus subtype 1b Con1 subgenomic replicon expressing NS5A infected in human HuH7 cells; format: functional, Hepacivirus hominis
[2] = Cmax in dog at 5 mg/kg, po by UPLC-MS/MS analysis; format: ADME, organism-based, Canis lupus familiaris; parameters: dose 5 mg/kg, route oral; details: in vivo
Hepatitis C virus [3] = assay: Antiviral activity against Hepatitis C virus subtype 1a H77 subgenomic replicon expressing NS5A L31V mutant infected in human HuH7 cells assessed as reduction in viral replication incubated for 3 days by luciferase reporter gene assay; format: functional, organism-based, Hepacivirus hominis; details: subtype 1a H77, Huh-7, 72 h
Summary of the method: (§1)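 NS5A resistance-associated variants introduced into GT1a-H77 or GT1b-Con1 replicons. In transient assays, each variant replicon was electroporated into a Huh-7-derived cell line. Inhibition measured as drop in luciferase signal. Percent inhibition computed per concentration; EC50 from 4-parameter logistic nonlinear fit. Fold resistance is variant EC50 relative to the matching reference replicon.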

[4] = MRT in dog at 5 mg/kg, po by UPLC-MS/MS analysis; format: ADME, organism-based, Canis lupus familiaris; details: in vivo
Hepatitis C virus [5] = assay: Antiviral activity against Hepatitis C virus subtype 5a subgenomic replicon expressing NS5A infected in human HuH7 cells assessed as reduction in viral replication incubated for 3 days by luciferase reporter gene assay; format: functional, organism-based, Hepacivirus hominis; details: Huh-7, 72 h
[6] = Toxicity in mouse assessed as effect on hepatological parameters at 300 mg/kg, po administered for 14 days and measured on day 14; format: organism-based; details: in vivo, 336 h
Summary of the method: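 Mice randomised after acclimation into two groups of 5 males and 5 females. Compound at 300 mg/kg or vehicle alone given once daily by oral gavage for 14 days. Clinical signs observed daily. Body weight and food intake recorded on day 1, then twice weekly. Animals killed after the 14th dose.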

[7] = Ratio of drug distribution in mouse liver to drug distribution in mouse plasma measured after 24 hrs by UPLC-MS/MS analysis; format: ADME, cell-free
Summary of the method: (§2)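 Oral dosing in mice and rats; compound measured in plasma and liver by UPLC-MS/MS at each time point, n = 3 (mean ± SD). LPR is mean liver concentration divided by mean plasma concentration.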

Hepatitis C virus [8] = assay: Antiviral activity against Hepatitis C virus subtype 1b Con1 replicon expressing NS5A L31W mutant infected in human HuH7 cells assessed as reduction in viral replication incubated for 3 days by luciferase reporter gene assay; format: functional, organism-based, Hepacivirus hominis; details: subtype 1b Con1, Huh-7, 72 h; summary of the method: as §1
[9] = Drug distribution in mouse liver at 10 mg/kg, po incubated for 3 hrs by UPLC-MS/MS analysis; format: ADME, organism-based; details: read-out: Drug uptake; summary of the method: as §2
Hepatitis C virus [10] = assay: Antiviral activity against Hepatitis C virus subtype 1b Con1 replicon expressing NS5A Y93H mutant infected in human HuH7 cells assessed as reduction in viral replication incubated for 3 days by luciferase reporter gene assay; format: functional, organism-based, Hepacivirus hominis; details: subtype 1b Con1, Huh-7, 72 h; summary of the method: as §1
Hepatitis C virus [11] = assay: Resistance index, ratio of EC50 for Hepatitis C virus subtype 1a H77 subgenomic replicon expressing NS5A Y93C mutant infected in human HuH7 cells to EC50 for Hepatitis C virus subtype 1a H77 subgenomic replicon expressing NS5A infected in human HuH7 cells; format: functional, Hepacivirus hominis
[12] = Metabolic stability in mouse liver microsomes assessed as compound remaining at 1 uM incubated for 60 mins by UPLC-MS/MS analysis; format: ADME, Microsome; details: read-out: Stability
Summary of the method: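 Pooled mouse, rat or human liver microsomes (0.5 mg/mL) with 1 μM compound, 1 mM NADPH, 5 mM MgCl₂ and 100 mM potassium phosphate pH 7.4. Pre-incubated 5 min at 37 °C, started with NADPH, then run 60 min at 37 °C. Quenched with ice-cold acetonitrile containing internal standard; parent remaining measured by UPLC-MS/MS.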

[13] = Drug distribution in rat liver at 10 mg/kg, po incubated for 8 hrs by UPLC-MS/MS analysis; format: ADME, organism-based; details: read-out: Drug uptake; summary of the method: as §2
Hepatitis C virus [14] = assay: Resistance index, ratio of EC50 for Hepatitis C virus subtype 1a H77 subgenomic replicon expressing NS5A Q30E mutant infected in human HuH7 cells to EC50 for Hepatitis C virus subtype 1a H77 subgenomic replicon expressing NS5A infected in human HuH7 cells; format: functional, Hepacivirus hominis
Hepatitis C virus [15] = assay: Resistance index, ratio of EC50 for Hepatitis C virus subtype 1a H77 subgenomic replicon expressing NS5A Y93H mutant infected in human HuH7 cells to EC50 for Hepatitis C virus subtype 1a H77 subgenomic replicon expressing NS5A infected in human HuH7 cells; format: functional, Hepacivirus hominis
[16] = Clearance in mouse plasma at 2 mg/kg, iv by UPLC-MS/MS analysis; format: ADME, organism-based
Summary of the method: (§3)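 Overnight-fasted mice dosed iv once at 2 mg/kg. Vehicle was 2:2:96 (v/v) alcohol : Tween 80 : glucose injection diluted 2.5 times with 10% glucose injection. Plasma concentration measured by UPLC-MS/MS.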

[17] = Drug distribution in rat plasma at 10 mg/kg, po incubated for 8 hrs by UPLC-MS/MS analysis; format: ADME, organism-based; summary of the method: as §2
Hepatitis C virus [18] = assay: Antiviral activity against Hepatitis C virus subtype 1b Con1 subgenomic replicon expressing NS5A infected in human HuH7 cells assessed as reduction in viral replication incubated for 3 days by luciferase reporter gene assay; format: functional, organism-based, Hepacivirus hominis; details: subtype 1b Con1, Huh-7, 72 h
Summary of the method: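 HCV replicon cell assay; inhibition of replication read as decrease in luciferase signal. Percent inhibition computed at each compound concentration; EC50 (pM) from nonlinear regression fit to a 4-parameter logistic equation. Values are means of triplicate wells, with each experiment run at least twice.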

Hepatitis C virus [19] = assay: Antiviral activity against Hepatitis C virus subtype 4a subgenomic replicon expressing NS5A infected in human HuH7 cells assessed as reduction in viral replication incubated for 3 days by luciferase reporter gene assay; format: functional, organism-based, Hepacivirus hominis; details: Huh-7, 72 h
Hepatitis C virus [20] = assay: Resistance index, ratio of EC50 for Hepatitis C virus subtype 1a H77 subgenomic replicon expressing NS5A L31M mutant infected in human HuH7 cells to EC50 for Hepatitis C virus subtype 1a H77 subgenomic replicon expressing NS5A infected in human HuH7 cells; format: functional, Hepacivirus hominis; summary of the method: as §1
[21] = Half life in mouse at 2 mg/kg, iv by UPLC-MS/MS analysis; format: ADME, organism-based; details: in vivo; summary of the method: as §3
[22] = Drug distribution in mouse plasma at 10 mg/kg, po incubated for 3 hrs by UPLC-MS/MS analysis; format: ADME, organism-based; summary of the method: as §2
Hepatitis C virus [23] = assay: Resistance index, ratio of EC50 for Hepatitis C virus subtype 1b Con1 subgenomic replicon expressing NS5A L31V mutant infected in human HuH7 cells to EC50 for Hepatitis C virus subtype 1b Con1 subgenomic replicon expressing NS5A infected in human HuH7 cells; format: functional, Hepacivirus hominis
[24] = Tmax in mouse at 10 mg/kg, po by UPLC-MS/MS analysis; format: ADME, organism-based; details: in vivo
Summary of the method: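 Mice fasted overnight, given a single 10 mg/kg oral dose in 2:2:96 (v/v) alcohol:Tween 80:glucose injection. Plasma concentrations measured by UPLC-MS/MS.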

[25] = Drug distribution in mouse plasma at 10 mg/kg, po incubated for 24 hrs by UPLC-MS/MS analysis; format: ADME, organism-based; summary of the method: as §2
[26] = AUC (0 to infinity) in dog at 5 mg/kg, po by UPLC-MS/MS analysis; format: ADME, organism-based, Canis lupus familiaris; parameters: dose 5 mg/kg, route oral, time infinity; details: in vivo
[27] = Drug distribution in rat liver at 10 mg/kg, po incubated for 3 hrs by UPLC-MS/MS analysis; format: ADME, organism-based; details: read-out: Drug uptake; summary of the method: as §2
Hepatitis C virus [28] = assay: Resistance index, ratio of EC50 for Hepatitis C virus subtype 1b Con1 subgenomic replicon expressing NS5A P32L mutant infected in human HuH7 cells to EC50 for Hepatitis C virus subtype 1b Con1 subgenomic replicon expressing NS5A infected in human HuH7 cells; format: functional, Hepacivirus hominis

In the case of COC(=O)N[C@H](C(=O)N1CCC[C@H]1C(=O)Nc1ccc([C@@H]2CC[C@@H](c3ccc(NC(=O)[C@@H]4CCCN4C(=O)[C@@H](NC(=O)OC)[C@@H](C)OC)cc3)N2c2cc(F)c(N3CC[Si](C)(C)CC3)c(F)c2)cc1)[C@@H](C)OC, the “Ratio EC50” value (Hepatitis C virus [1]) is reported as 12.2, the Cmax [2] is reported as 395 ng/mL and the EC50 (Hepatitis C virus [3]) is reported as 0.027 nM. The MRT [4] was 17.5 h, the EC50 (Hepatitis C virus [5]) was 0.0016 nM and the Activity [6] was “Non-Toxic”. The Kp at 24 h [7] was 17.9, the EC50 (Hepatitis C virus [8]) was 0.0191 nM and the concentration at 3 h [9] was 1580 ng/g. For the same compound, the EC50 (Hepatitis C virus [10]) was 0.0204 nM, the “Ratio EC50” value (Hepatitis C virus [11]) was >203 and the remaining at 1 h, 1 µM [12] was 60.4%. For the same compound, the concentration at 8 h [13] was 293 ng/g, the “Ratio EC50” value (Hepatitis C virus [14]) was 175 and the “Ratio EC50” value (Hepatitis C virus [15]) was >833. The clearance [16] was 1.67 mL/min/kg, the concentration at 8 h [17] was 16.4 ng/mL and the EC50 (Hepatitis C virus [18]) was 0.0017 nM. For the same compound, the EC50 (Hepatitis C virus [19]) was 0.00033 nM, the “Ratio EC50” value (Hepatitis C virus [20]) was 9.9 and the half-life [21] was 12.2 h. The concentration at 3 h [22] was 308 ng/mL, the “Ratio EC50” value (Hepatitis C virus [23]) was 2.3 and the Tmax [24] was 7.3 h. It also gave a concentration at 24 h [25] of 58.6 ng/mL, an AUC [26] of 10100 ng·h/mL and a concentration at 3 h [27] of 1110 ng/g. The “Ratio EC50” value (Hepatitis C virus [28]) was 1.
